Measurements reported in ChEMBL document CHEMBL1121534, “Synthesis and biological activity of 5-(4-chlorobenzoyl)-4-(hydroxymethyl)-1-methyl-1H-pyrrole-2-acetic acid, a major metabolite of zomepirac sodium” (J Med Chem, 1980).
Calls of active or inactive are those of the source. No cut-off for these calls is given here.

What was measured:
Rattus norvegicus [1] = assay: Tested for effective dose in rat adjuvant-induced polyarthritis (AA) test in III phase. Not Active (NA) up to 125 mg/kg peroral dose; format: functional, organism-based; design: dose 125 mg/kg
Homo sapiens = species on record: Homo sapiens; assay: Tested for in vitro inhibition of collagen-induced aggregation of human platelets; format: functional
Rattus norvegicus [2] = assay: Tested for effective dose in rat adjuvant-induced polyarthritis (AA) test in II phase. Not Active (NA) up to 125 mg/kg peroral dose; format: functional, organism-based; design: dose 125 mg/kg
Rattus norvegicus [3] = assay: Tested for analgesic activity in acetylcholine-induced body constriction assay. Not Active (NA) upto 100 mg/kg peroral dose; format: functional, organism-based; design: dose 100 mg/kg
Rattus norvegicus [4] = species on record: Rattus norvegicus; assay: Tested for effective dose in rat adjuvant-induced polyarthritis (AA) test in II phase; format: functional
Rattus norvegicus [5] = assay: Tested for analgesic activity in acetylcholine-induced body constriction assay by peroral administration; format: functional; conditions: po
Rattus norvegicus [6] = assay: Tested for ulcerogenic activity by peroral administration in rat; format: functional
Outline: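 Rats were given the compound by mouth at doses up to 100 mg/kg, and ulcerogenic activity was assessed.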

Rattus norvegicus [7] = species on record: Rattus norvegicus; assay: Tested for effective dose in rat adjuvant-induced polyarthritis (AA) test in III phase; format: functional

IC50 (Homo sapiens) [nM] | Compound | ED50 (Rattus norvegicus [1]) | ED50 (Rattus norvegicus [2]) | ED50 (Rattus norvegicus [3]) | ED50 (Rattus norvegicus [4]) [mg/kg] | ED50 (Rattus norvegicus [5]) [mg/kg] | UD50 (Rattus norvegicus [6]) [mg/kg] | ED50 (Rattus norvegicus [7]) [mg/kg]
529000 | Cn1c(CC(=O)O)cc(CO)c1C(=O)c1ccc(Cl)cc1 | inactive | inactive | inactive |  |  |  | 
1800 | COc1ccc2c(c1)c(CC(=O)O)c(C)n2C(=O)c1ccc(Cl)cc1 [INDOMETHACIN] |  |  |  |  |  |  | 
1630 | Cc1cc(CC(=O)[O-])n(C)c1C(=O)c1ccc(Cl)cc1.O.O.[Na+] [ZOMEPIRAC SODIUM] |  |  |  | 0.72 | 0.72 | 13.9 | 5.67
